Active and inactive are the calls of the source. No cut-off for these calls is given here.
Assays:
[1] = molecular target: D(2) dopamine receptor (Homo sapiens, UniProt P14416); assay: Agonist activity at human recombinant dopamine D2 receptor expressed in rat pituitary cells assessed as inhibition of forskolin-stimulated cAMP accumulation; assay type: functional, cell-based, Pituitary gland cell
[2] = molecular target: D(3) dopamine receptor (Homo sapiens, UniProt P35462); assay: Agonist activity at human recombinant dopamine D3 receptor expressed in CHO cells assessed as inhibition of forskolin-stimulated cAMP accumulation; assay type: functional, cell-based
Chain of D(3) dopamine receptor (P35462 whole entry): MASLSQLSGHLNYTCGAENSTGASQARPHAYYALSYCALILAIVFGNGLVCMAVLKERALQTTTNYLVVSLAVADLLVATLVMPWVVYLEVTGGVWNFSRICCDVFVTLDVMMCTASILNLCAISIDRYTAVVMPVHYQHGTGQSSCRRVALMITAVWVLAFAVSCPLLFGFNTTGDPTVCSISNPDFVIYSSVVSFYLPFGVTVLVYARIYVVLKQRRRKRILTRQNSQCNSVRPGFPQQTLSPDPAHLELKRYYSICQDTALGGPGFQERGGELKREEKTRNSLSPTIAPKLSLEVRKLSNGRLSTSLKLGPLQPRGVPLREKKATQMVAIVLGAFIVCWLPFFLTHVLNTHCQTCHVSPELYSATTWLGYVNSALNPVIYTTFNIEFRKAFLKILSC

[3] = molecular target: D(1B) dopamine receptor (Homo sapiens, UniProt P21918); assay: Binding affinity to dopamine D5 receptor
Chain of D(1B) dopamine receptor (P21918 whole entry): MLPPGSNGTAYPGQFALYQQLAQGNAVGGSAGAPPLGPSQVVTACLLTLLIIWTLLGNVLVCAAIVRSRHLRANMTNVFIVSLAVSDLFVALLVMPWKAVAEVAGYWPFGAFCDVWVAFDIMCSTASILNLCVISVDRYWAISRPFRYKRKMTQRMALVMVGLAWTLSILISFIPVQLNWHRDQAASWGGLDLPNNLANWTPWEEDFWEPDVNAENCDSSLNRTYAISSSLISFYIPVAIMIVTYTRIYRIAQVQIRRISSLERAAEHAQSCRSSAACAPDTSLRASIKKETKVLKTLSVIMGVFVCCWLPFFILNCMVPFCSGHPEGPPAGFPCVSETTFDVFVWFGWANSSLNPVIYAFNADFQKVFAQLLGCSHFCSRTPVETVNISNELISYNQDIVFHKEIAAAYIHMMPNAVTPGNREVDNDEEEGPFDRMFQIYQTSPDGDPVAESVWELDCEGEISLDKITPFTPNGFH
How it was run: (§1)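 Broad commercial ligand-binding panel profiling, including dopamine D1 and D5 receptors; reported as IC50.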

[4] = Protein binding in dog plasma; assay type: ADME, cell-free, Canis lupus familiaris; conditions: read-out: PB (converted)
[5] = Dissociation constant, pKa of the compound; assay type: physicochemical
[6] = molecular target: T1, Muscarinic acetylcholine receptor M1 (Homo sapiens, UniProt P11229); assay: Binding affinity to human muscarinic M1 receptor
T1 sequence (P11229 whole entry): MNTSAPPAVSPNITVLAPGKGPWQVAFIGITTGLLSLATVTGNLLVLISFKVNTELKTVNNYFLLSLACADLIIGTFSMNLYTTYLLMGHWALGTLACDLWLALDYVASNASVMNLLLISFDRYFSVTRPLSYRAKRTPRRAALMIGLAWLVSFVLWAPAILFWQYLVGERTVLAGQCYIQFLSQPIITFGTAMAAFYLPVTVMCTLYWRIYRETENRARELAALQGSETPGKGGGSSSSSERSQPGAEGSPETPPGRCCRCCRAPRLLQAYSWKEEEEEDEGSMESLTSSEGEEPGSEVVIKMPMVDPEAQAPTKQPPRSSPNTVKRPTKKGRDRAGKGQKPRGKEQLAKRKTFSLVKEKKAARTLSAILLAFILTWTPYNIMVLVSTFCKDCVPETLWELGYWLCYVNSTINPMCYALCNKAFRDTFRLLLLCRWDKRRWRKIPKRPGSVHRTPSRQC

[7] = molecular target: T2, Alpha-1A adrenergic receptor (Rattus norvegicus, UniProt P43140); assay: Binding affinity to rat alpha-1A adrenergic receptor
T2 sequence (P43140 whole entry): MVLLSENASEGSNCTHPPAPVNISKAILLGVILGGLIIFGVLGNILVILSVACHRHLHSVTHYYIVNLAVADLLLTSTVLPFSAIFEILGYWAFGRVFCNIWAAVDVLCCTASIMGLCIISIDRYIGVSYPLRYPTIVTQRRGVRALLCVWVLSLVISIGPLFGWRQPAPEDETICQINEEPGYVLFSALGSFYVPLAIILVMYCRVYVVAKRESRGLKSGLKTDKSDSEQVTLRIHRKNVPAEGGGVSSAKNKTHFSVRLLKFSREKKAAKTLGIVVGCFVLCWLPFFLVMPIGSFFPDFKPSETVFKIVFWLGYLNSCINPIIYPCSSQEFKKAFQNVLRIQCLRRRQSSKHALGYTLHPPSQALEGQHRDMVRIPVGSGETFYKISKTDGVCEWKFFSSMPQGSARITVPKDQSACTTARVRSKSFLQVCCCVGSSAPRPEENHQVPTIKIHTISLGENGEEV

[8] = molecular target: T3, Alpha-2A adrenergic receptor (Homo sapiens, UniProt P08913); assay: Binding affinity to human alpha-2A adrenergic receptor
T3 sequence (P08913 whole entry): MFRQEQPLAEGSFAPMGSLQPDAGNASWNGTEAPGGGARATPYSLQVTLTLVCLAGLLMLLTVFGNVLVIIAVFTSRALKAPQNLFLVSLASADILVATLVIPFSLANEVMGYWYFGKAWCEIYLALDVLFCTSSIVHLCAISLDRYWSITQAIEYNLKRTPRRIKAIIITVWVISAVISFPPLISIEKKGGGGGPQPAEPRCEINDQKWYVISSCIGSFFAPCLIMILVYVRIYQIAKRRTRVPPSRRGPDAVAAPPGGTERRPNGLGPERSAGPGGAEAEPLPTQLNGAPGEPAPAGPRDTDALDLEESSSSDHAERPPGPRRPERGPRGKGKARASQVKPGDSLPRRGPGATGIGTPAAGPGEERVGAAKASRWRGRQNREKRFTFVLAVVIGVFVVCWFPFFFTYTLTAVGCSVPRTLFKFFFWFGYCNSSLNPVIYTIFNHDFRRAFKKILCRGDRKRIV

[9] = Stability in rat hepatocytes; assay type: ADME, cell-based, Liver, Hepatocyte
How it was run: (§2)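 Rat, dog and human hepatocyte incubations; read-out was the disappearance half-life of parent compound, in minutes.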

[10] = Half life in rat at 2 mg/kg administered by intranasal route; assay type: ADME, organism-based; set-up: dose 2 mg/kg; conditions: in vivo, inhaled or intranasal
How it was run: (§3)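 Rat study: compound freshly prepared in saline. An intravenous reference dose of 1 mg/kg was given as a bolus. Intranasal doses of 0.5 and 2 mg/kg were given as 20 µl into one nostril by pipette.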

[11] = Intranasal bioavailability in rat at 2 mg/kg; assay type: ADME, organism-based; conditions: in vivo, inhaled or intranasal; how it was run: as §3
[12] = Intranasal bioavailability in dog at 0.3 mg/kg; assay type: ADME, organism-based, Canis lupus familiaris; conditions: in vivo, inhaled or intranasal
How it was run: (§4)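 Dogs, male (n = 2) and female (n = 2). Compound freshly prepared in saline. The intravenous reference was a 10-min infusion at 3 ml/kg/h of a 0.2 mg/ml solution, giving a final dose of 0.1 mg/kg. Intranasal doses of 0.1 and 0.3 mg/kg were given as 100 µl into one nostril by spray device.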

[13] = molecular target: 5-hydroxytryptamine receptor 2A (Rattus norvegicus, UniProt P14842); assay: Binding affinity to rat 5HT2A receptor
Chain of 5-hydroxytryptamine receptor 2A (P14842 whole entry): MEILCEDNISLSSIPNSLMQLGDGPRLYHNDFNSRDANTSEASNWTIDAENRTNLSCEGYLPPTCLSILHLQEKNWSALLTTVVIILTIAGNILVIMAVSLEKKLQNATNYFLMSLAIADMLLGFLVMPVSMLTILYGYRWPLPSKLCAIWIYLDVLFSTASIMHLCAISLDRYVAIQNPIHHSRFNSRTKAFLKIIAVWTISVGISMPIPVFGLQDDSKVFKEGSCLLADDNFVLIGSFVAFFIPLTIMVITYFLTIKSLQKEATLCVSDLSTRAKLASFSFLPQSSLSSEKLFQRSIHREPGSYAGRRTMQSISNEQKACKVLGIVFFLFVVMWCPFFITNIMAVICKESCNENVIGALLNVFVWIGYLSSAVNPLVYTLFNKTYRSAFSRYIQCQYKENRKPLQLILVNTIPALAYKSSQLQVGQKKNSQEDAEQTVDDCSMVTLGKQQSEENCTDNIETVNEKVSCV

[14] = Stability in human hepatocytes; assay type: ADME, cell-based, Liver, Hepatocyte; how it was run: as §2
[15] = molecular target: T4, 5-hydroxytryptamine receptor 1A (Homo sapiens) (UniProt P08908); assay: Agonist activity at human recombinant 5HT1A at 1 uM; assay type: functional
T4 sequence (whole entry): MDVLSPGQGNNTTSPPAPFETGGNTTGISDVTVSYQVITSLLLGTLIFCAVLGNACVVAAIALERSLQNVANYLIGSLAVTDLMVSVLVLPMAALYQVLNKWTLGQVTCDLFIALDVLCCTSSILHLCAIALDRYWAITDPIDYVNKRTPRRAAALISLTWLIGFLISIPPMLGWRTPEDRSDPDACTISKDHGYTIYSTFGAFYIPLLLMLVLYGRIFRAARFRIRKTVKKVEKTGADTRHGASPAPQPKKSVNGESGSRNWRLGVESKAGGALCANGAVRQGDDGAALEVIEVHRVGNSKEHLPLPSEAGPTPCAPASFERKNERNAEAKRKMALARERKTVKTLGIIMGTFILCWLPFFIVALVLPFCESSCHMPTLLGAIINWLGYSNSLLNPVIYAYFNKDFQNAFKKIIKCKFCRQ

[16] = molecular target: T4, 5-hydroxytryptamine receptor 1A (Homo sapiens); assay: Binding affinity to human 5HT1A receptor at 100 nM
How it was run: (§5)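 Single-concentration binding screen in the Cerep wide ligand profile panel at the human 5HT1A receptor. Read-out is percent binding activity at each test concentration.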

[17] = molecular target: D(1A) dopamine receptor (Homo sapiens, UniProt P21728); assay: Binding affinity to dopamine D1 receptor; how it was run: as §1
Chain of D(1A) dopamine receptor (P21728 whole entry): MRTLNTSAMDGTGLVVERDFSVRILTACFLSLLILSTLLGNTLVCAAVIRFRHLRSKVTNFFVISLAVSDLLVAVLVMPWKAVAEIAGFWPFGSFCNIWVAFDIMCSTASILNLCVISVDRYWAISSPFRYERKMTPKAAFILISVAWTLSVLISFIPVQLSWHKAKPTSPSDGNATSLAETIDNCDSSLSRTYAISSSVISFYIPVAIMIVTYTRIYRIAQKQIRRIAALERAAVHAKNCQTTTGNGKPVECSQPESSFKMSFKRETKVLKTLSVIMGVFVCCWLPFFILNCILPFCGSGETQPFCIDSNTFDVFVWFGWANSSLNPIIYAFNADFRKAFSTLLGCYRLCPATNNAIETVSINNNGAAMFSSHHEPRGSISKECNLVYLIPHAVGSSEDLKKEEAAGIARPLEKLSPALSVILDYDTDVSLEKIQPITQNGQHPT

[18] = Stability in dog hepatocytes; assay type: ADME, cell-based, Liver, Hepatocyte; how it was run: as §2
[19] = test system: Canis familiaris; assay: Effect on male erectile dysfunction in sc dosed dog; assay type: functional, Canis lupus familiaris
How it was run: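 Animal models of male erectile dysfunction, with multiple subcutaneous dosing; ED50 expressed as free drug concentration.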

[20] = molecular target: T5, 5-hydroxytryptamine receptor 1A (Homo sapiens, UniProt P08908); assay: Antagonist activity at human recombinant 5HT1A receptor; assay type: functional
T5 sequence (P08908 whole entry): T4 sequence (whole entry)

[21] = Distribution coefficient, log D at pH 7.4; assay type: physicochemical; conditions: octanol/water
[22] = test system: Canis familiaris; assay: Toxicity in sc dog assessed as nausea upto […]; assay type: organism-based, Canis lupus familiaris; conditions: in vivo
[23] = molecular target: T4, 5-hydroxytryptamine receptor 1A (Homo sapiens); assay: Binding affinity to human 5HT1A receptor at 10 uM; how it was run: as §5
[24] = molecular target: Voltage-gated inwardly rectifying potassium channel KCNH2 (Homo sapiens, UniProt Q12809); assay: Displacement of dofetilide from hERG
Chain of Voltage-gated inwardly rectifying potassium channel KCNH2 (Q12809 whole entry): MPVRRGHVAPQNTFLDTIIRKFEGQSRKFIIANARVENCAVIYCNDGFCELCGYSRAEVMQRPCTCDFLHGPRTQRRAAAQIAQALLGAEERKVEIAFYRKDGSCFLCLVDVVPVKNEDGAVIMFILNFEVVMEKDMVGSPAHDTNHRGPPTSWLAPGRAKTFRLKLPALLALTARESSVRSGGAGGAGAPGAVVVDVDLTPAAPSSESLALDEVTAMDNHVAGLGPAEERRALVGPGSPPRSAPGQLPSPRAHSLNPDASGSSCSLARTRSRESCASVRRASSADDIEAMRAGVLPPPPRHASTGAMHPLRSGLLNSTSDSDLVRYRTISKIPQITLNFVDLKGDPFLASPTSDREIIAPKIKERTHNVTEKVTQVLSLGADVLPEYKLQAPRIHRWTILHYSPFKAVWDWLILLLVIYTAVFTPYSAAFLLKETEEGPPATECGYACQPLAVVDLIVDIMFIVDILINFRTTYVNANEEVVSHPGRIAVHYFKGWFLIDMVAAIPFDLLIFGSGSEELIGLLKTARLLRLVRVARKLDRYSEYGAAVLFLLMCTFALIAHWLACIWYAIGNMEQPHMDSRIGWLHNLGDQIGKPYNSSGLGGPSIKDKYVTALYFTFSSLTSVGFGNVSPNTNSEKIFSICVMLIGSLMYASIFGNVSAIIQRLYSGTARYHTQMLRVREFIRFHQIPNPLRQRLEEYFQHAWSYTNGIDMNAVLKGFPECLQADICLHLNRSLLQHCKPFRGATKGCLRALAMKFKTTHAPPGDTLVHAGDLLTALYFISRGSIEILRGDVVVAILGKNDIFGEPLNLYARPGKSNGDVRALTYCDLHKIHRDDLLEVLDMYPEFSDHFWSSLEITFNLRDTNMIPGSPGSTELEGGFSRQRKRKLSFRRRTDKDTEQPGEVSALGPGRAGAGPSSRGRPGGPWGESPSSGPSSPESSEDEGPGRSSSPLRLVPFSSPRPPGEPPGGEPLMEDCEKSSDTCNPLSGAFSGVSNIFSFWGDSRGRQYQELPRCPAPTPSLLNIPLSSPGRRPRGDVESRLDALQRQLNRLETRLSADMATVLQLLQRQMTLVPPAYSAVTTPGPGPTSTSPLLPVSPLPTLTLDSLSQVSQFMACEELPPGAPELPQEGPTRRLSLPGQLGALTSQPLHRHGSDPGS

[25] = test system: Canis familiaris; assay: Toxicity in sc dog assessed as hypotensive effects upto […]; assay type: organism-based, Canis lupus familiaris; conditions: in vivo
[26] = test system: Canis familiaris; assay: Toxicity in sc dog assessed as emesis upto […]; assay type: organism-based, Canis lupus familiaris; conditions: in vivo
[27] = Solubility of the compound; assay type: physicochemical
[28] = Protein binding in rat plasma; assay type: ADME, cell-free; conditions: read-out: PB (converted)
[29] = Tmax in rat at 2 mg/kg administered by intranasal route; assay type: ADME, organism-based; set-up: dose 2 mg/kg; conditions: in vivo, inhaled or intranasal; how it was run: as §3
[30] = Apparent permeability across Caco-2 cells at 1 uM; assay type: ADME, cell-based; conditions: human
[31] = Half life in dog at 0.3 mg/kg; assay type: ADME, organism-based, Canis lupus familiaris; set-up: dose 0.3 mg/kg; conditions: in vivo; how it was run: as §4
[32] = Tmax in dog at 0.3 mg/kg; assay type: ADME, organism-based, Canis lupus familiaris; set-up: dose 0.3 mg/kg; conditions: in vivo; how it was run: as §4
[33] = Protein binding in human plasma; assay type: ADME, cell-free; conditions: read-out: PB (converted)
[34] = molecular target: Histamine H1 receptor (Homo sapiens, UniProt P35367); assay: Binding affinity to human histamine H1 receptor
Chain of Histamine H1 receptor (P35367 whole entry): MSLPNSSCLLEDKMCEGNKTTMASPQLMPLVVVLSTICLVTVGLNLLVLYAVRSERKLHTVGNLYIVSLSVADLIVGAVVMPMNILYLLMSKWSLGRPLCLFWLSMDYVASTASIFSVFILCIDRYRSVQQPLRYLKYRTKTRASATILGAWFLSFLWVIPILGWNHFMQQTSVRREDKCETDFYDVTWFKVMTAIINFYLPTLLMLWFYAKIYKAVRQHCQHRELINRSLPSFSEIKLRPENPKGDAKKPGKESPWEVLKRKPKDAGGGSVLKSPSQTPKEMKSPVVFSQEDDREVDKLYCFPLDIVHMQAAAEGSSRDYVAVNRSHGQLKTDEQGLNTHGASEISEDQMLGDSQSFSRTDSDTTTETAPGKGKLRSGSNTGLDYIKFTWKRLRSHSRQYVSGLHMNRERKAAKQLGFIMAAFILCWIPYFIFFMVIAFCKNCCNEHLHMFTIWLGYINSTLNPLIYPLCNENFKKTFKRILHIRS

Chain of D(2) dopamine receptor (P14416 whole entry): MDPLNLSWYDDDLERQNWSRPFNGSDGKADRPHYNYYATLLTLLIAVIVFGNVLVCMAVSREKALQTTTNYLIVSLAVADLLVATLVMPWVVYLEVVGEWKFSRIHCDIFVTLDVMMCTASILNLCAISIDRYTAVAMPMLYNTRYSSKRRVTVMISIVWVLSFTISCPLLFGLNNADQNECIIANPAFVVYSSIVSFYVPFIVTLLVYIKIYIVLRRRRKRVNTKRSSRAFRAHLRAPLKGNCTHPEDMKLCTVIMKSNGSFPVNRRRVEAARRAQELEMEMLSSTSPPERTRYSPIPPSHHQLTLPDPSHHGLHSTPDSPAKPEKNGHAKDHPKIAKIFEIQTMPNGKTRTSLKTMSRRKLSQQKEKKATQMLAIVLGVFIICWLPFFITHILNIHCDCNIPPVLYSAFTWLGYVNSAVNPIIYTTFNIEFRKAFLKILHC

`COCCN1CCOC(c2cccc(O)c2)C1` (configuration not stated) gave an EC50 [1] greater than 10000 nM and an EC50 [2] greater than 3000 nM.
Compound `CCCN1CCOC(c2cccc(C#N)c2)C1` (configuration not stated) has an EC50 [2] greater than 1000 nM.
`CCN1CCOC(c2cccc(O)c2)C1` (configuration not stated) gave an EC50 [1] greater than 30000 nM and an EC50 [2] of 547 nM.
`CCCN1CCOC(c2ccc(O)c(N)c2)C1` (configuration not stated) gave an EC50 [2] of 40 nM.
Work on `CCCN1CCOC(c2cccc(O)c2C)C1` (configuration not stated) yielded an EC50 [2] greater than 1000 nM.
`CCCN1CCOC(c2ccc(F)c(O)c2)C1` (configuration not stated) showed an EC50 [2] of 35 nM.
`CCCN1CCOC(c2cccc(CO)c2)C1` (configuration not stated) gave an EC50 [2] greater than 1000 nM.
`CCCN1CCOC(c2cccc(S(C)(=O)=O)c2)C1` (configuration not stated) showed an EC50 [1] greater than 10000 nM and an EC50 [2] greater than 1000 nM.
Work on `CCCN1CCOC(c2cccc(O)c2)C1` (configuration not stated) yielded an EC50 [1] greater than 10000 nM and an EC50 [2] of 27 nM.
Work on `CCCN1CCOC(c2cccc(C(=O)OC)c2)C1` (configuration not stated) yielded an EC50 [2] greater than 1000 nM.
`CCCN1CCOC(c2cc(O)ccc2Br)C1` (configuration not stated) gave an EC50 [2] greater than 10000 nM.
For `CCCN1CCOC(c2ccc(O)c(C(C)=O)c2)C1` (configuration not stated), the EC50 [2] was greater than 1000 nM.
With `CCCN1CCOC(c2ccc(Cl)c(O)c2)C1` (configuration not stated) the EC50 [2] was greater than 688 nM.
Compound `CCCN1CCOC(c2ccc(O)c(C(N)=O)c2)C1` (configuration not stated) has an EC50 [2] of 427 nM.
Work on `CCCN1CCOC(c2ccccc2)C1` (configuration not stated) yielded an EC50 [1] greater than 10000 nM and an EC50 [2] greater than 1000 nM.
Compound `CCCN1CCOC(c2cccc(OC(F)(F)F)c2)C1` (configuration not stated) has an EC50 [1] greater than 1000 nM and an EC50 [2] greater than 1000 nM.
Compound `CCCN1CCO[C@H](c2cccc(O)c2)C1` has an IC50 [3] greater than 10000 nM, an EC50 [1] greater than 10000 nM and a fraction unbound [4] of 0.24. It also gave a pKa [5] of 7.4, a Ki [6] greater than 1000 nM and a Ki [7] greater than 1000 nM. The Ki [8] was greater than 1000 nM, the half-life [9] was 28 min and the half-life [10] was 18 min. The bioavailability [11] was 20%, the bioavailability [12] was 33% and the Ki [13] was 970 nM. For the same compound, the half-life [14] was 61 min, the Activity [15] was “inactive” and the Activity [16] was 16%. It also gave an IC50 [17] greater than 10000 nM, a half-life [18] of 18 min and an ED50 [19] of 0.2 nM. For the same compound, the IC50 [20] was greater than 20000 nM, the logD [21] was 1 and the Activity [22] was “Non-toxic”. The Activity [23] was 95%, the Ki [24] was greater than 4000 nM and the EC50 [2] was 8 nM. The Emax [2] was greater than 90%, the Activity [25] was “Non-toxic” and the Activity [26] was “Non-toxic”. The solubility [27] was greater than 1000 mg/mL, the fraction unbound [28] was 0.59 and the Tmax [29] was 5 min. The Papp at 1 µM [30] was 38 ×10⁻⁶ cm/s, the half-life [31] was 96 min and the Tmax [32] was 5 min. The fraction unbound [33] was 0.35 and the Ki [34] was greater than 2000 nM.
Compound `CCCN1CCOC(c2cccc(C(=O)O)c2)C1` (configuration not stated) has an EC50 [1] greater than 10000 nM and an EC50 [2] greater than 1000 nM.
In the case of `CCCN1CCOC(c2cccc(-c3nnc[nH]3)c2)C1` (configuration not stated), the EC50 [2] is reported as greater than 1000 nM.
Compound `CCCN1CCOC(c2ccc(O)c(CO)c2)C1` (configuration not stated) has an EC50 [2] greater than 1000 nM.
For `CCCN1CCO[C@@H](c2ccc(F)c(O)c2)C1`, the EC50 [1] was greater than 10000 nM and the EC50 [2] was greater than 10000 nM.
Work on `CCCN1CCOC(c2cccc(Cl)c2)C1` (configuration not stated) yielded an EC50 [1] greater than 10000 nM and an EC50 [2] greater than 2800 nM.
Work on `CCCN1CCOC(c2cccc(SC)c2)C1` (configuration not stated) yielded an EC50 [1] greater than 10000 nM and an EC50 [2] greater than 1000 nM.

— ChEMBL document CHEMBL1140586, “Design and synthesis of a functionally selective D3 agonist and its in vivo delivery via the intranasal route” (Bioorg Med Chem Lett, 2007)
